Data taken from ChEMBL document CHEMBL2062518, “Total synthesis and biological evaluation of transvalencin Z” (J Nat Prod, 2012).

tested on: Mycobacterium tuberculosis variant bovis BCG; assay: Antimicrobial activity against Mycobacterium bovis BCG TMC1011 Pasteur ATCC 35734 after 24 to 48 hrs; assay type: functional
Procedure, shortened: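 Streaked from frozen glycerol stock onto nutrient agar (1.5% agar), 37 °C, 24 h. Single colonies were grown in nutrient broth to OD600 1.0 and diluted to OD600 0.003. Cells were exposed to compound at varying concentrations from DMSO stocks (1% DMSO). Growth was read at 600 nm at 24 and 48 h, with 690 nm background subtracted and normalised to DMSO controls.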

Row | Compound | MIC99 [µM]
1 | O=CNCCCC[C@H](NC(=O)[C@H]1COC(c2ccccc2O)=N1)C(=O)O | > 100
2 | O=CNCCCC[C@@H](NC(=O)[C@H]1COC(c2ccccc2O)=N1)C(=O)O | > 100
3 | O=CNCCCC[C@H](NC(=O)[C@@H]1COC(c2ccccc2O)=N1)C(=O)O | > 100
4 | O=CNCCCC[C@@H](NC(=O)[C@@H]1COC(c2ccccc2O)=N1)C(=O)O | > 100
